The source of these data is the RNAGym collection of RNA variant scans (doi:10.1126/science.aae0568).

This sample holds only a part of the variants without activity.

B1: tRNA (parent)
chain: GUUCCGUUGGCGUAAUGGUAACGCGUCUCCCUCCUAAGGAGAAGACUGCGGGUUCGAGUCCCGUACGGAACG

The data set covers variants of B1. Description: yeast fitness relative to wild type (ratio to wild type); higher = fitter; tRNA-Arg(CCU), competitive growth, 37 C, YPD. In short, it runs like this:
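Gene amplicons from the start population and from each of six end populations were read by 100-nucleotide paired-end sequencing. Those end populations came from pooled Saccharomyces cerevisiae strains carrying tRNA-Arg(CCU) gene variants at the native locus, competed in YPD at 37°C for 24 hours. Fitness relative to wild type was worked out from changes in genotype frequencies. Genotypes needed ≥ 100 starting reads, and estimates < 0.5 were set to 0.5.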
Take GUUCCGUUGGCGUAAUGGUAACGCGUCUCCCUCCUAAGGCGAAGACUGCGGGUUCGAGUACCGUAUGGAACG [A40C C60A C66U]: the yeast fitness was ≤ 0.5.

As to GUUCCCUUGGCGUAAUGGUAACGCGUCUCCCUCCUAAGGAGCAGACUGUGGGUUCGAGUCCCGUAAGGAACG [G6C A42C C49U C66A], the yeast fitness was ≤ 0.5.

GUUCCGUUGGCAUAAUGGUAACGCGUCUCCCUCCUAAGGAGAAGACCGAGGGUUCGUGUCCCGUACGGAACG [G12A U47C C49A A57U]: the yeast fitness stood at 0.53.

In the case of GUUCCGUUGGCGUAAUGGCAACGCGUCUACCUCCUAAGCAGAAGACUGCGGGUUCGGGUCUCGUAUGGAACG [U19C C29A G39C A57G C61U C66U], the yeast fitness was ≤ 0.5.

Take GUUCCGUUGGCGUAAUGGUAACGCGUCUCCCUCCUAAGGAGAAGACCGCGGGUUCGAGUCCCGUAAGGAACG [U47C C66A]: the yeast fitness was found to be 0.775.

For GUUCCGUUGGCGUAUUGGUGACGCGUCUCACUCCUAAGGAGAAGACUGCGGGUUCGAGUCCCCUACGGAACG [A15U A20G C30A G63C], the yeast fitness was ≤ 0.5.

Consider GUUCCGUUGGCGUAAUGGUAGCGCGUCUCGCUCCUGAGGAGAAGAGUGCGGGUUCGUGUCCCGUACGGAACG [A21G C30G A36G C46G A57U], for which the yeast fitness was 0.551.

As for GUUCCGUUGGCGUAAUGGUAACGCGUCUUACUCCUAAGGAGAAGACUGCGGGUUCGAGUCGCGUACGGAACG [C29U C30A C61G], the yeast fitness is ≤ 0.5.

Regarding GUUUCGUUGGCGUAAUGGUAACGCAUCUCCCUCGUAAGGAGAAGACUGCGGUUUCGAGUCCCGUACGGAACG [C4U G25A C34G G52U], the yeast fitness is ≤ 0.5.

As to GUUCCGUUGGUGUAAUGGUAACGCGUCUCCUUCCCAAGGAGAAGACUGCGGGUUCGAGUCCCGUACGGUACG [C11U C31U U35C A69U], the yeast fitness was ≤ 0.5.

As for GUUCCGUUGGCGUAAUAGUAACGCGUCUCCCUCCUAAGGAGAAGACUGGGGGUUCGAGUCCCGUACGGAACG [G17A C49G], the yeast fitness turned out to be 0.761.

GUUCCGUUGGCGUAAUCGUAACGCGUCUCCCUCCUAAGGAGAAGAGUGCGGGUUCGAGUCCCGUACGAAACG [G17C C46G G68A]: the yeast fitness is ≤ 0.5.

For GUUCCGUUGGCGUAAUGCUAUCGCGCCUCCCUCCUAAGGAGAAGACUGCGCGUUCGAGUCCCGUACGGAACG [G18C A21U U26C G51C], the yeast fitness is 0.739.

Take GUUCCGUUGACGUAAUGGUAACGCGUCUCCCUCCUAAGGAGAAGACUGCGGGUUCGAGUCCCGCACGGAACG [G10A U64C]: the yeast fitness stood at 0.793.

As for GUUCCGUUGGCGUAAUGGUAACGCGUUUCCCUCCUAAGGAGAAGACUGCGGGUUUGAGUCCCGUACCGAACG [C27U C55U G67C], the yeast fitness is 0.572.

For the variant GUUCCGUUGGCGUAAUGGUAACGCGUCUCCCUCCUACGGAGAAGCCUGCGGGUUCGAGUCCCGUACGGAACG [A37C A45C], the yeast fitness is 0.758.

Regarding GUUCCGUUGGCCUAAUGGUAACGCGUCUCCCUCCUAAGGAGAAGACUGCGGGUACGAGUCCCGUCCGGAACG [G12C U54A A65C], the yeast fitness was ≤ 0.5.

For the variant GUUCCGUUGGCGUAAUGGUAAGGAGUCUCCCUCCUAAAGAGAACACUGCGGGUUCGAGACCCGUACGGAACG [C22G C24A G38A G44C U59A], the yeast fitness was ≤ 0.5.

As to GUUCCGUUGGCGUAAUGGUAACGCGUCUCCCUCCUUAGGAGACGACUGAGGGUUGGAGUCCCGUACGGAACG [A36U A43C C49A C55G], the yeast fitness is ≤ 0.5.

In the case of GUUCCGUUGGCGUAAUGGUAACGCGUCUCCCUCCUUAGGGGAAGACUGCGGGUUCGAGUCCCGUACGGAACG [A36U A40G], the yeast fitness is 0.549.

As for GUUCCGUGGGCGUAAUAGUAACGGGUCUCCCUCCUAAGGAGAAGACUGCGGGUUCGAGUCCCGUACGGAACG [U8G G17A C24G], the yeast fitness was ≤ 0.5.

As to GUUACGUUGGCGUAAUGGUAACGCGUUGCCCUGCUGAGGAGAAGACUGCGGGUUCGAGUCCCGUACGGAACG [C4A C27U U28G C33G A36G], the yeast fitness was 0.533.

As for GUUCCGAUGGCGUAAUGGUAACGCGUCUCCCUCCUAAGGAGAACACUGCGGGUUCGAGUCCCAUACGGAACG [U7A G44C G63A], the yeast fitness was ≤ 0.5.

In the case of GUUCCGUUGGCGUAAUGGUAACGCGUCUCCCUCCUAAGGAGAAGACAGCGAGUUCGAGUCCCGUACGGGACG [U47A G51A A69G], the yeast fitness is ≤ 0.5.

On to GUUCCGCUGGCGUAAUGGUAACGCGUCUCCCUCCUAAGGAGAAGAUUGCGGGUUCGAGUCACGUACAGAACG [U7C C46U C61A G67A], for which the yeast fitness came to 0.561.

GUUCCGUUGGCGUAAUGGUAACGGGUCUCCCUCCUAAGGAGAAGACUGCGGGUGCGAGUCCCAUACGGAACG [C24G U54G G63A]: the yeast fitness is 0.553.

Regarding GUUCCGUUGGCGUAAUGGUAACGCGCUUCCCUCCUAAGGAGAAGACUGCGGGUUCGAGUCCUGUACGGAACG [U26C C27U C62U], the yeast fitness amounted to 0.754.

Consider GUUCCGUUGGCGUACUGGUAACGCGUCUCCCUCCUUAGAAGAAGACUGCGGGUUCGAGUCCCGUACGGAACG [A15C A36U G39A], for which the yeast fitness is ≤ 0.5.

For GUUCCGUUGGCAUAAUGGUAACGCGUCUCCCUCCUAAGGAGAUGCCUGCGGGUUCGAGUCCCGUACCGAACG [G12A A43U A45C G67C], the yeast fitness amounted to 0.542.

As for GUUCCGUUGGCGUAAUGGUAACGCGUCUCCCUCCUAAGGAGAAGACUGCCGGUUCGAGUGCCGUACGGAACG [G50C C60G], the yeast fitness was ≤ 0.5.

For the variant GUUCCGUUGGCGUAAUGGUAACGCGUCUCCCUCCUAAGGAGAAGACUGCGGGUUCAAAUCCCGUACCGAACG [G56A G58A G67C], the yeast fitness worked out at 0.679.

In the case of GCUCCGUUGGCGUAAUGGUUACGCGUCUCCCUCCUAAGGUGAAGACUGCGGGUUCGAGUCCCGUACGGAACG [U2C A20U A40U], the yeast fitness worked out at 0.52.

In the case of GUUCCGUUGGCGUAAUGGUAACGCCUCUCCUUCCUAAGGAGAAGAUUGCGGGUUCGAGUCCCGUACGGAACG [G25C C31U C46U], the yeast fitness was determined as 0.684.

Regarding GUUCCGUUGGCGUAAUGGUAGCGCGUCUCACGCCUAAGGAGAAGACUGCGGGUUCGAGUCCCGUACAGCACG [A21G C30A U32G G67A A69C], the yeast fitness is ≤ 0.5.

Regarding GUUCAGUUGGCGUAAGGGUACCGUGUCUCACUCCUAAGGAGAAGACUGCGGGUUCGAGGCCCGUACGGAACG [C5A U16G A21C C24U C30A U59G], the yeast fitness is ≤ 0.5.

With GUUCCGUUGGCGUUAUCGUAACGCGUCUCGCUCCUAAGGACCAGACCGCAGGUUCGAGUCCAGUACGGAACG [A14U G17C C30G G41C A42C U47C G50A C62A], the yeast fitness is ≤ 0.5.

For GUUUCGUUGGCGUAAUGGUGACGCGUCUCCCUCCUAAGGAGAAGACUGCGGGUUUGAGUCCCGUGCGGAACG [C4U A20G C55U A65G], the yeast fitness was ≤ 0.5.
